Measured values taken from ChEMBL document CHEMBL2169835, “Flavonoid dimers as novel, potent antileishmanial agents” (J Med Chem, 2012).

Key:
Leishmania donovani [1] = experiment: Antimicrobial activity against SSG-resistant Leishmania donovani 39 promastigote assessed as inhibition of parasite growth after 72 hrs by MTS assay; type: functional, organism-based; settings: Leishmania donovani, 39, 72 h
Procedure, shortened: (§1)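 Promastigotes were grown in Schneider's medium pH 6.9 with 10% heat-inactivated FBS at 27 °C, seeded at 1 × 10^5 per well, and exposed to serial concentrations for 72 h at 27 °C. Compounds were in DMSO (≤1% final) or water. MTS:PMS (20:1) was added for 4 h, then OD490 was read. Survival was % of untreated control; IC50 = concentration halving OD; N = 1−4.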

Leishmania donovani [2] = experiment: Antimicrobial activity against wild-type Leishmania donovani AG83 promastigote assessed as inhibition of parasite growth after 72 hrs by MTS assay; type: functional, organism-based; settings: AG83, 72 h
Procedure, shortened: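 Promastigotes were grown in Schneider's medium pH 6.9 with 10% heat-inactivated FBS at 27 °C, seeded at 1 × 10^5 per well, and exposed to serial concentrations for 72 h at 27 °C. Compounds were in DMSO (≤1% final) or water. MTS:PMS (20:1) was added for 4 h, then OD490 was read.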

RAW264.7 = experiment: Cytotoxicity against mouse RAW264.7 cells after 72 hrs by MTS assay; type: cell-based; settings: RAW264.7, 72 h
Procedure, shortened: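 RAW 264.7 murine macrophage line was plated at 1 × 10^4 cells per well in supplemented DMEM. Cells received a graded compound series for 72 h at 37 °C, 5% CO2, with a maximum of 1% DMSO. Viability was measured by MTS with PMS coupling at OD 490 nm, as percent of untreated control. The IC50 was the concentration reducing OD by half, given as mean ± SEM, N = 1–4.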

Leishmania donovani [3] = experiment: Antimicrobial activity against pentamidine-resistant Leishmania donovani AG83PentR50 promastigote assessed as inhibition of parasite growth after 72 hrs by MTS assay; type: functional, organism-based; settings: AG83PentR50, 72 h; procedure, shortened: as §1

SMILES | IC50 (Leishmania donovani [1]) | IC50 (Leishmania donovani [2]) | IC50 (RAW264.7) | IC50 (Leishmania donovani [3])
O=c1cc(-c2ccc(OCCOCCOCCOCCOc3ccc(-c4cc(=O)c5c(O)cccc5o4)cc3)cc2)oc2cccc(O)c12 | > 24 µM | > 24 µM |  | 
O=c1cc(-c2ccc(OCCOCCOCCOc3ccc(-c4cc(=O)c5c(O)cc(O)cc5o4)cc3)cc2)oc2cc(O)cc(O)c12 | 2.7 µM | 5.6 µM | > 200 µM | 6.7 µM
Cc1ccc2oc(-c3ccc(OCCOCCOCCOCCOc4ccc(-c5cc(=O)c6cc(C)ccc6o5)cc4)cc3)cc(=O)c2c1 | > 24 µM | > 24 µM | > 100 µM | > 24 µM
O=c1cc(-c2ccc(OCCOCCOc3ccc(-c4cc(=O)c5ccccc5o4)cc3)cc2)oc2ccccc12 | > 24 µM | > 24 µM | > 100 µM | > 24 µM
CCc1ccc2oc(-c3ccc(OCCOCCOCCOCCOCCOc4ccc(-c5cc(=O)c6cc(CC)ccc6o5)cc4)cc3)cc(=O)c2c1 | 4.6 µM | 4.7 µM | > 200 µM | 6.3 µM
Cc1c(-c2ccc(OCCOCCOCCOCCOCCOCCOc3ccc(-c4oc5ccccc5c(=O)c4C)cc3)cc2)oc2ccccc2c1=O | 2.8 µM | 1.9 µM | 2.3 µM | 2.5 µM
COC(=O)c1ccc(CN(CCOCCOc2ccc(-c3cc(=O)c4ccccc4o3)cc2)CCOCCOc2ccc(-c3cc(=O)c4ccccc4o3)cc2)cc1 | > 100 µM | > 100 µM | 45.7 µM | 
CS(=O)(=O)N(CCOCCOc1ccc(-c2cc(=O)c3ccccc3o2)cc1)CCOCCOc1ccc(-c2cc(=O)c3ccccc3o2)cc1 | 0.9 µM | 0.75 µM | 96 µM | 
O=C(O)CCC(=O)N(CCOCCOc1ccc(-c2cc(=O)c3ccccc3o2)cc1)CCOCCOc1ccc(-c2cc(=O)c3ccccc3o2)cc1 | > 100 µM | > 100 µM | 65 µM | 27 µM
O=c1cc(-c2ccc(OCCOCCN(CCOCCOc3ccc(-c4cc(=O)c5ccccc5o4)cc3)Cc3ccccc3F)cc2)oc2ccccc12 |  | > 100 µM |  | 
Cc1ccc(S(=O)(=O)N(CCOCCOc2ccc(-c3cc(=O)c4ccccc4o3)cc2)CCOCCOc2ccc(-c3cc(=O)c4ccccc4o3)cc2)cc1 | > 100 µM | 100 µM | > 100 µM | 
O=c1cc(-c2ccc(OCCOCCOCCOCCOCCOCCOCCOCCOc3ccc(-c4cc(=O)c5ccccc5o4)cc3)cc2)oc2ccccc12 | 4.6 µM | 5 µM | 4.4 µM | 6 µM
CC(C)(C)OC(=O)N(CCOCCOc1ccc(-c2cc(=O)c3ccccc3o2)cc1)CCOCCOc1ccc(-c2cc(=O)c3ccccc3o2)cc1 | 1.6 µM | 3.2 µM | > 100 µM | 1.1 µM
CCc1ccc2oc(-c3ccc(OCCOCCOCCOCCOCCOCCOc4ccc(-c5cc(=O)c6cc(CC)ccc6o5)cc4)cc3)cc(=O)c2c1 | 2.5 µM | 3.1 µM | 5.5 µM | 3.3 µM
O=c1cc(-c2ccc(OCCOCCN(CCOCCOc3ccc(-c4cc(=O)c5ccccc5o4)cc3)Cc3ccc(C(F)(F)F)cc3)cc2)oc2ccccc12 |  | 14.1 µM |  | 
O=c1cc(-c2ccc(OCCOCCOCCOCCOc3ccc(-c4cc(=O)c5c(O)cc(O)cc5o4)cc3)cc2)oc2cc(O)cc(O)c12 | 1.9 µM | 2.2 µM | > 200 µM | 3.1 µM
O=c1cc(-c2ccc(OCCOCCOCCOCCOCCOCCOCCOCCOCCOc3ccc(-c4cc(=O)c5ccccc5o4)cc3)cc2)oc2ccccc12 | 8.6 µM | 9.4 µM | 8.1 µM | 10.6 µM
O=c1cc(-c2ccc(OCCOCCOCCOCCOCCOCCOCCOCCOCCOCCOCCOCCOCCOc3ccc(-c4cc(=O)c5ccccc5o4)cc3)cc2)oc2ccccc12 | 8.2 µM | 9.2 µM | 8.4 µM | 7.9 µM
O=c1cc(-c2ccc(OCCOCCOCCOCCOCCOCCOc3ccc(-c4cc(=O)c5ccccc5o4)cc3)cc2)oc2ccccc12 | 4.3 µM | 4.8 µM | 7.1 µM | 4.9 µM

SMILES | IC50 (Leishmania donovani [1]) | IC50 (Leishmania donovani [2]) | IC50 (RAW264.7) | IC50 (Leishmania donovani [3])
CCOC(=O)CCN(CCOCCOc1ccc(-c2cc(=O)c3ccccc3o2)cc1)CCOCCOc1ccc(-c2cc(=O)c3ccccc3o2)cc1 | 6.6 µM | 3.8 µM | 16 µM | 
O=c1cc(-c2ccc(OCCOCCN(CCOCCOc3ccc(-c4cc(=O)c5ccccc5o4)cc3)Cc3ccc([N+](=O)[O-])cc3)cc2)oc2ccccc12 | > 100 µM | > 100 µM | 70.3 µM | 
Cc1ccc2c(=O)cc(-c3ccc(OCCOCCOCCOCCOCCOc4ccc(-c5cc(=O)c6ccc(C)cc6o5)cc4)cc3)oc2c1 | 7.9 µM | 4.4 µM | > 80 µM | 3.8 µM
Cc1ccc2c(=O)cc(-c3ccc(OCCOCCOCCOCCOCCOCCOc4ccc(-c5cc(=O)c6ccc(C)cc6o5)cc4)cc3)oc2c1 | 5.3 µM | 6.7 µM | 5.3 µM | 4.1 µM
O=c1cc(-c2ccc(OCCOCCOCCOCCOCCOc3ccc(-c4cc(=O)c5ccccc5o4)cc3)cc2)oc2ccccc12 | 7.8 µM | 5.3 µM | 8.9 µM | 10.4 µM
Cc1c(-c2ccc(OCCOCCOCCOCCOCCOc3ccc(-c4oc5ccccc5c(=O)c4C)cc3)cc2)oc2ccccc2c1=O | 4.2 µM | 4.8 µM | 3.1 µM | 4.6 µM
O=c1cc(-c2ccc(OCCOCCOCCOCCOCCOCCOc3ccc(-c4cc(=O)c5ccc(F)cc5o4)cc3)cc2)oc2cc(F)ccc12 | 4.2 µM | 4.2 µM | 7.8 µM | 4.6 µM
O=c1cc(-c2ccc(OCCOCCN(CCOCCOc3ccc(-c4cc(=O)c5ccccc5o4)cc3)Cc3cccc(F)c3)cc2)oc2ccccc12 |  | > 100 µM |  | 
O=c1cc(-c2ccc(OCCOCCOCCOCCOCCOc3ccc(-c4cc(=O)c5ccc(F)cc5o4)cc3)cc2)oc2cc(F)ccc12 | 4.8 µM | 4.1 µM | > 100 µM | 3.7 µM
O=c1cc(-c2ccc(OCCOCCN(CCCc3ccccc3)CCOCCOc3ccc(-c4cc(=O)c5ccccc5o4)cc3)cc2)oc2ccccc12 | 18.4 µM | 8.9 µM | 85 µM | 
O=c1cc(-c2ccc(OCCOCCN(CCOCCOc3ccc(-c4cc(=O)c5ccccc5o4)cc3)Cc3ccccc3)cc2)oc2ccccc12 | 12.3 µM | 8.4 µM | > 79 µM | 
O=c1cc(-c2ccc(OCCOCCN(CCOCCOc3ccc(-c4cc(=O)c5ccccc5o4)cc3)Cc3ccc(F)cc3)cc2)oc2ccccc12 |  | > 100 µM |  | 
O=c1cc(-c2ccc(OCCOCCN(CCO)CCOCCOc3ccc(-c4cc(=O)c5ccccc5o4)cc3)cc2)oc2ccccc12 | 7.2 µM | 3.2 µM | 6.4 µM | 
O=c1c(O)c(-c2ccc(OCCOCCOCCOCCOc3ccc(-c4oc5ccccc5c(=O)c4O)cc3)cc2)oc2ccccc12 | > 24 µM | > 24 µM |  | 
O=c1cc(-c2ccc(OCCOCCOCCOCCOCCOCCOc3ccc(-c4cc(=O)c5c(O)cc(O)cc5o4)cc3)cc2)oc2cc(O)cc(O)c12 | 1.4 µM | > 24 µM |  | 11.8 µM
O=c1cc(-c2ccc(OCCOCCN(CCOCCOc3ccc(-c4cc(=O)c5ccccc5o4)cc3)Cc3ccnc4ccccc34)cc2)oc2ccccc12 |  | 20.4 µM |  | 
O=c1cc(-c2ccc(OCCOCCN(CCOCCOc3ccc(-c4cc(=O)c5ccccc5o4)cc3)Cc3cc(F)c(F)c(F)c3)cc2)oc2ccccc12 |  | 33.3 µM |  | 
CCN(CCOCCOc1ccc(-c2cc(=O)c3ccccc3o2)cc1)CCOCCOc1ccc(-c2cc(=O)c3ccccc3o2)cc1 | 5.5 µM | 3.2 µM | 8.3 µM | 
